Results taken from ChEMBL document CHEMBL4725355, “Design, Synthesis, and Preclinical Evaluation of 3-Methyl-6-(5-thiophenyl)-1,3-dihydro-imidazo[4,5-b]pyridin-2-ones as Selective GluN2B Negative Allosteric Modulators for the Treatment of Mood Disorders” (J Med Chem, 2020).
pIC50, pKi: −log10 of the molar value.

How the values were obtained:
[1] = Negative allosteric modulation of human GluN1a/GluN2B receptor expressed in CHO cells assessed as inhibition of glutamate and glycine-induced calcium flux preincubated for 5 mins followed by glutamate and glycine addition and measured after 5 mins by calcium 5 dye based FLIPR assay; type: cell-based
In short: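 Tet-On CHO T-Rex cells expressing hGluN1a with GluN2A, 2B, 2C or 2D, plated at 20,000 cells/well and induced 24 h before the assay in the presence of ketamine. Cells loaded 1 h at room temperature with Calcium 5 dye, pH 7.4 HEPES buffer. Compound added 5 min, then glutamate (~EC80) plus 10 µM glycine for 5 min; FLIPR fluorescence normalized to control wells. Three independent runs in duplicate (two for some).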

[2] = Solubility of compound in phosphate buffer at pH 2 measured after 3 days; type: physicochemical; conditions: time 3 day
In short: (§1)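 Solubility in aqueous buffer at pH 2 and pH 7, and in simulated gastric and intestinal fluids.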

[3] = Solubility of compound in phosphate buffer at pH 7 measured after 3 days; type: physicochemical; conditions: time 3 day; in short: as §1
[4] = Efflux ratio of apparent permeability across basolateral to apical side over apical to basolateral side in MDCK-MDR1 cells at 5 uM measured after 60 mins by LC-MS/MS analysis; type: ADME, cell-based, Canis lupus familiaris; conditions: dog
In short: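 MDCK-MDR1 cells, passages 6-30, seeded at 3.4×10^5 cells/cm² and cultured 3 days. Test compound at 5 µM final (1% DMSO) in HBSS, pH 7.4, applied to the donor side. A→B and B→A runs at 37 °C for 60 min, in duplicate, quantified by LC/MS/MS. Efflux ratio taken as B-A/A-B; monolayer integrity checked by lucifer yellow.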

[5] = molecular target: Voltage-gated inwardly rectifying potassium channel KCNH2 (Homo sapiens, UniProt Q12809); assay: Inhibition of human ERG expressed in CHO cells measured after 5 mins by Qpatch method; type: cell-based
In short: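 CHO cells stably expressing hERG, whole-cell QPatch. Vehicle applied 5 min, then 0.3, 3.0, 10 and 30 µM in rising order, each concentration applied twice. Current measured after 5 min as the average of 3 voltage pulses; block taken relative to vehicle pretreatment, mean ± SEM.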

[6] = Displacement of 3-[3H] 1-(azetidin-1-yl)-2-[6-(4-fluoro-3-methyl-phenyl)pyrrolo[3,2-b]pyridin-1-yl]ethanone from GluN1a/GluN2B receptor in rat cortex membranes measured after 2 hrs by liquid scintillation counting method; type: cell membranes
In short: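 Rat adult cortex was homogenized in 50 mM Tris pH 7.4, and membranes were washed by centrifugation. Membranes were incubated with the [3H] pyrrolopyridine tracer and test compound for 2 h at room temperature with shaking. Non-specific binding was defined with 10 µM CP-101,606. Bound tracer was separated by filtration on PEI-soaked GF/B filters and counted by liquid scintillation. Ki was obtained from a competition fit using tracer Kd; three independent runs in duplicate.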

[7] = Metabolic stability in human liver microsomes assessed as extraction ratio at 1 uM after 5 to 60 mins in presence of NADPH by LC-MS/MS analysis; type: ADME, Microsome; conditions: time 5-60 min, read-out: ERH
In short: (§2)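 Human and rat liver microsomes, run in duplicate; stability reported as microsomal extraction ratio.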

[8] = Metabolic stability in rat liver microsomes assessed as extraction ratio at 1 uM after 5 to 60 mins in presence of NADPH by LC-MS/MS analysis; type: ADME, Microsome; conditions: time 5-60 min, read-out: ERH; in short: as §2
[9] = Solubility of compound in 30% sulfobutylether-beta-cyclodextrin at 0.5 mg/ml; type: physicochemical
In short: (§3)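 Solubility of the compound assessed in dosing excipients, including 30% SBE-β-CD, 50% PEG-400 and 20% HP-β-CD. The aim was a solution usable for rat dosing; the 20% HP-β-CD formulation was checked for a 0.1 mg/mL solution to support a 0.5 mg/kg dose.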

[10] = Clearance in Sprague-Dawley rat at 0.1 mg/kg, iv by LC-MS/MS analysis; type: ADME, organism-based; conditions: in vivo
In short: (§4)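 Rat PK with IV and PO dosing, n=3. The usual doses were 0.5 mg/kg IV and 2.5 mg/kg PO in 20% HP-β-CD. One compound was instead given at 0.1 mg/kg IV and 0.5 mg/kg PO.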

[11] = Volume of distribution at steady state in Sprague-Dawley rat at 0.1 mg/kg, iv or 0.5 mg/kg, po by LC-MS/MS analysis; type: ADME, organism-based; conditions: in vivo, read-out: Vdss
In short: (§5)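 Rat PK with doses of 0.1 mg/kg i.v. and 0.5 mg/kg p.o., vehicle 20% HP-β-CD. n=3, values given as mean ± SD.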

[12] = Half life in Sprague-Dawley rat at 0.1 mg/kg, iv or 0.5 mg/kg, po by LC-MS/MS analysis; type: ADME, organism-based; conditions: in vivo
In short: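 Rat PK with 0.1 mg/kg i.v. and 0.5 mg/kg p.o. doses, n=3 ± SD.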

[13] = Cmax in Sprague-Dawley rat at 0.1 mg/kg, iv or 0.5 mg/kg, po by LC-MS/MS analysis; type: ADME, organism-based; set-up: dose 0.5 mg/kg; conditions: in vivo; in short: as §4
[14] = AUC (infinity) in Sprague-Dawley rat at 0.1 mg/kg, iv or 0.5 mg/kg, po by LC-MS/MS analysis; type: ADME, organism-based; set-up: dose 0.5 mg/kg; conditions: in vivo; in short: as §4
[15] = Tmax in Sprague-Dawley rat at 0.1 mg/kg, iv or 0.5 mg/kg, po by LC-MS/MS analysis; type: ADME, organism-based; conditions: in vivo; in short: as §5
[16] = Oral bioavailability in Sprague-Dawley rat at 0.5 mg/kg by LC-MS/MS analysis; type: ADME, organism-based; conditions: in vivo
[17] = Solubility of compound in 100% polyethylene glycol 400 at 0.5 mg/ml; type: physicochemical
[18] = Solubility of compound in 20% hydroxypropyl-beta-cyclodextrin at 0.1 mg/ml; type: physicochemical; in short: as §3
[19] = Ex vivo receptor occupancy at GluN2B in Sprague-Dawley rat assessed as 3-[3H] 1-(azetidin-1-yl)-2-[6-(4-fluoro-3-methyl-phenyl)pyrrolo[3,2-b]pyridin-1-yl]-ethanone labelling at 3 mg/kg, po measured after 0.5 hrs by autoradiography; type: functional
In short: (§6)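 Rats dosed orally at 3 mg/kg in 20% HP-β-CD; brains taken at 0.5, 2 and 6 h. Ex vivo autoradiography of brain slices with the ³H pyrrolo[3,2-b]pyridine GluN2B tracer. Labelling expressed relative to matching brain areas of vehicle-treated animals; n=2, ± SEM.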

[20] = Ex vivo receptor occupancy at GluN2B in Sprague-Dawley rat assessed as 3-[3H] 1-(azetidin-1-yl)-2-[6-(4-fluoro-3-methyl-phenyl)pyrrolo[3,2-b]pyridin-1-yl]-ethanone labelling at 3 mg/kg, po measured after 2 hrs by autoradiography; type: functional; in short: as §6
[21] = Ex vivo receptor occupancy at GluN2B in Sprague-Dawley rat assessed as 3-[3H] 1-(azetidin-1-yl)-2-[6-(4-fluoro-3-methyl-phenyl)pyrrolo[3,2-b]pyridin-1-yl]-ethanone labelling at 3 mg/kg, po measured after 6 hrs by autoradiography; type: functional; in short: as §6
[22] = Cmax in Sprague-Dawley rat brain at 3 mg/kg, po after 2 hrs by LC-MS/MS analysis; type: ADME, organism-based; set-up: route oral, dose 3 mg/kg, time 2 hrs
In short: (§7)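 Oral dose of 3 mg/kg in 20% HP-β-CD to rats. Brain concentration was measured alongside ex vivo GluN2B occupancy over a 6 h time course (0.5, 2 and 6 h), n=2.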

[23] = Tmax in Sprague-Dawley rat brain at 3 mg/kg, po by LC-MS/MS analysis; type: ADME, organism-based
In short: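 Rats dosed orally at 3 mg/kg in 20% HP-β-CD. Brain concentrations were measured over a 6 h time course (0.5, 2, 6 h) alongside ex vivo GluN2B occupancy, n=2.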

[24] = Cmax in Sprague-Dawley rat brain at 3 mg/kg, po after 6 hrs by LC-MS/MS analysis; type: ADME, organism-based; set-up: route oral, dose 3 mg/kg, time 6 hrs; in short: as §7

Voltage-gated inwardly rectifying potassium channel KCNH2, sequence (Q12809 whole entry): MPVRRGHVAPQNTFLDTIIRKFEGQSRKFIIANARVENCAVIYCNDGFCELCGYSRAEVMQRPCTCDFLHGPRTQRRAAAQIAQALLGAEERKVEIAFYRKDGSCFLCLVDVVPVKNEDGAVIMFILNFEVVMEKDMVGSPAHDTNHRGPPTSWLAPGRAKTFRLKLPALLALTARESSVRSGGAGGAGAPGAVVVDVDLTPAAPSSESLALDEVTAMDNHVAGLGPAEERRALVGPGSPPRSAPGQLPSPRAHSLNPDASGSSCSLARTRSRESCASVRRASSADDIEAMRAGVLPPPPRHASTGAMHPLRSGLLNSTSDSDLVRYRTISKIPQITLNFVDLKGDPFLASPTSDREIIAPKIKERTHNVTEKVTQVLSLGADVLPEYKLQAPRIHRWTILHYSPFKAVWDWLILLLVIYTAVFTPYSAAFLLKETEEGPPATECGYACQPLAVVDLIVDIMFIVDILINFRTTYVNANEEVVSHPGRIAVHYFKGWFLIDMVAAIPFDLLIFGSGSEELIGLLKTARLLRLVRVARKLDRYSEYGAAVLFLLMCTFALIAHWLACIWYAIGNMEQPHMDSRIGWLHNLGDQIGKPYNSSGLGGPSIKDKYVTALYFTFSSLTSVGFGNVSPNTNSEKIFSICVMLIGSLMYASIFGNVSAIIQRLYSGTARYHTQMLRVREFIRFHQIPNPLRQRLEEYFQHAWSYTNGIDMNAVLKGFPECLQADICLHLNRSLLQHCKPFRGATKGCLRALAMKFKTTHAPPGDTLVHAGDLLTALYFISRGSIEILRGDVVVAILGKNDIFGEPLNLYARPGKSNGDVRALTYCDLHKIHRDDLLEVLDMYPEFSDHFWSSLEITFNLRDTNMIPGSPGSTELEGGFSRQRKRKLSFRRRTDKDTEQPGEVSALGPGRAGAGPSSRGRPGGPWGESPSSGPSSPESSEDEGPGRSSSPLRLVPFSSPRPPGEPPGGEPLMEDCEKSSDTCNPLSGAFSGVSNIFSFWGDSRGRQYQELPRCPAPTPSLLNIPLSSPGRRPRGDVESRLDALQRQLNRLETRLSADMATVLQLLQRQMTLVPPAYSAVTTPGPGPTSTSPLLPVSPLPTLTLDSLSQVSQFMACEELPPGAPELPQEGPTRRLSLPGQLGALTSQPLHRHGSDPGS

## CN(C)C(=O)Cn1c(=O)n(C)c2ncc(-c3ccc(C(F)(F)F)s3)cc21
[1]
  pIC50: 7.54
[2]
  solubility at 72 h: < 4 µM
[3]
  solubility at 72 h: < 4 µM
[4]
  efflux ratio at 1 h, 5 µM: 1.4
[5]
  pIC50: < 5.00
[6]
  pKi: 7.92
[7]
  hepatic extraction ratio at 1 µM: < 0.3
[8]
  hepatic extraction ratio at 1 µM: < 0.17
[9]
  solubility: Insoluble
[10]
  clearance: 14 mL/min/kg
[11]
  Vd: 1.2 L/kg
[12]
  half-life: 1.3 h
[13]
  Cmax: 188 ng/mL
[14]
  AUC(0-inf): 912 ng·h/mL
[15]
  Tmax: 1 h
[16]
  bioavailability: 121%
[17]
  solubility: Insoluble
[18]
  solubility: Soluble
[19]
  Occ: 79%
[20]
  Occ: 80%
[21]
  Occ: 77%
[22]
  Cmax: 1260 ng/g
[23]
  Tmax: 2 h
[24]
  Cmax: 598 ng/g
